Experimental data taken from ChEMBL document CHEMBL1240446, “Synthesis and biological activities of novel amine-derived bis-azoles as potential antibacterial and antifungal agents” (2010).
Converted amounts (≈) assume the structure as drawn.

Experiments:
Format in all cases: functional
Escherichia coli = experiment: Antibacterial activity against Escherichia coli ATCC 25922 after 24 hrs by micro-broth dilution method; settings: ATCC 25922, 24 h
In short: (§1)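 MIC by broth microdilution following NCCLS methods. Inoculum adjusted in sterile saline to 1×10^4–1×10^5 CFU. Compounds from DMSO stocks, two-fold serial dilutions in Mueller-Hinton broth at 256 down to 0.25 µg/mL. Incubation 37 °C, 24 h. DMSO solvent control at matching dilutions. Growth read visually and spectrophotometrically. MIC is the lowest concentration arresting growth.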

Staphylococcus aureus [1] = experiment: Antibacterial activity against Staphylococcus aureus ATCC 29213 after 24 hrs by micro-broth dilution method; settings: ATCC 29213, 24 h
In short: (§2)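 Broth microdilution per NCCLS in Mueller-Hinton broth. Inoculum adjusted in sterile saline to 1×10^4–1×10^5 CFU. Compounds taken from DMSO stocks and serially diluted two-fold to final 256–0.25 µg/mL (11 levels). Incubation 37 °C, 24 h, with a DMSO solvent control. Growth read visually and spectrophotometrically. MIC is the lowest concentration that arrests growth.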

Pseudomonas aeruginosa = experiment: Antibacterial activity against Pseudomonas aeruginosa ATCC 27853 after 24 hrs by micro-broth dilution method; settings: ATCC 27853, 24 h; in short: as §1
Bacillus = experiment: Antibacterial activity against Bacillus proteus ATCC 13315 after 24 hrs by micro-broth dilution method; settings: ATCC 13315, 24 h; in short: as §1
Staphylococcus aureus [2] = experiment: Antibacterial activity against methicillin-resistant Staphylococcus aureus N315 after 24 hrs by micro-broth dilution method; settings: N315, 24 h; in short: as §2
Candida albicans = experiment: Antifungal activity against Candida albicans ATCC 76615 after 24 hrs by micro-broth dilution method; settings: ATCC 76615, 24 h
In short: (§3)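 Broth microdilution per NCCLS. Spore suspension in sterile distilled water, taken from 1-day-old cultures on Sabouraud agar, final 1–5×10^3 spores/mL. Compounds diluted from stocks in RPMI 1640 to eleven concentrations, 0.25–256 µg/mL. Incubation 35 °C, 24 h. Growth scored visually and spectrophotometrically. MIC is the lowest concentration arresting fungal growth.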

Aspergillus fumigatus = experiment: Antifungal activity against Aspergillus fumigatus ATCC 96918 after 24 hrs by micro-broth dilution method; settings: ATCC 96918, 24 h; in short: as §3
Bacillus subtilis = experiment: Antibacterial activity against Bacillus subtilis ATCC 21216 after 24 hrs by micro-broth dilution method; settings: ATCC 21216, 24 h; in short: as §1

| SMILES | MIC (Escherichia coli) [µg/mL] | MIC (Staphylococcus aureus [1]) [µg/mL] | MIC (Pseudomonas aeruginosa) [µg/mL] | MIC (Bacillus) [µg/mL] | MIC (Staphylococcus aureus [2]) [µg/mL] | MIC (Candida albicans) [µg/mL] | MIC (Aspergillus fumigatus) [µg/mL] | MIC (Bacillus subtilis) [µg/mL] |
| --- | --- | --- | --- | --- | --- | --- | --- | --- |
| OCCN(CCO)Cc1ccc(F)cc1F | 128 (≈ 554 µM) | 256 (≈ 1110 µM) | 256 (≈ 1110 µM) | 256 (≈ 1110 µM) | > 256 | 256 (≈ 1110 µM) | > 256 | 256 (≈ 1110 µM) |
| OCCN(CCO)Cc1ccc(Cl)cc1Cl | 256 (≈ 969 µM) | 128 (≈ 485 µM) | 128 (≈ 485 µM) | 128 (≈ 485 µM) | 256 (≈ 969 µM) | 128 (≈ 485 µM) | 256 (≈ 969 µM) | 256 (≈ 969 µM) |
| Cl.Clc1ccc(CN(CCn2cncn2)CCn2cncn2)cc1Cl | 32 | 32 | 32 | 0.25 | 32 | 128 | 256 | 16 |
